Reference: ChEMBL document CHEMBL1122831, “Synthesis and structure-activity relationships of novel arylfluoroquinolone antibacterial agents” (1985)
Values after ≈ are worked out from the molar mass of the structure shown.

How the values were obtained:
Format in all cases: functional
Escherichia coli = assay: Minimum inhibition concentration in vitro determined against Escherichia coli juhl; conditions: Escherichia coli; read-out: MIC
Method in brief: (§1)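 Agar dilution on brain-heart infusion (BHI) agar with twofold dilutions from a 2000 µg/mL stock, giving final test concentrations of 200-0.005 µg/mL. Organisms were grown overnight in BHI broth at 36 °C, and about 10⁴ organisms were inoculated per plate. Plates were incubated 18 h at 36 °C. MIC was the lowest concentration with no visible growth.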

Klebsiella aerogenes = assay: Minimum inhibition concentration in vitro determined against Enterobacteri aerogenes ATCC 13048; method in brief: as §1
Klebsiella pneumoniae = assay: Minimum inhibition concentration in vitro determined against Klebsiella pneumoniae 8045; method in brief: as §1
Pseudomonas aeruginosa [1] = assay: Minimum inhibition concentration in vitro determined against Pseudomona aeruginosa 5007; method in brief: as §1
Pseudomonas aeruginosa [2] = assay: Minimum inhibition concentration in vitro determined against Pseudomona aeruginosa K799/WT; method in brief: as §1
[3] = test system: Staphylococcus epidermidis; assay: Minimum inhibition concentration in vitro determined against Staphylococcus epidermidis 3519; method in brief: as §1
Staphylococcus aureus [4] = assay: Minimum inhibition concentration in vitro determined against Staphylococcus aureus ATCC 6538P; method in brief: as §1
Streptococcus pyogenes = assay: Minimum inhibition concentration in vitro determined against Streptococcus pyogenes 930; method in brief: as §1
Staphylococcus aureus [5] = assay: Minimum inhibition concentration in vitro determined against Staphylococcus aureus CMX 686B; method in brief: as §1
Enterococcus faecium = assay: Minimum inhibition concentration in vitro determined against Streptococcus faecium ATCC 8043; method in brief: as §1
Acinetobacter = assay: Minimum inhibition concentration in vitro determined against Acinetobacter sp CMX669; method in brief: as §1

SMILES	MIC (Escherichia coli)	MIC (Klebsiella aerogenes)	MIC (Klebsiella pneumoniae)	MIC (Pseudomonas aeruginosa [1])	MIC (Pseudomonas aeruginosa [2])	MIC [3]	MIC (Staphylococcus aureus [4])	MIC (Streptococcus pyogenes)	MIC (Staphylococcus aureus [5])	MIC (Enterococcus faecium)	MIC (Acinetobacter)
O=C(O)c1cn(-c2ccc(F)cc2)c2cc(N3CCSCC3)c(F)cc2c1=O	0.78 µg/mL (≈ 1.94 µM)	0.78 µg/mL (≈ 1.94 µM)	0.39 µg/mL (≈ 0.969 µM)	3.1 µg/mL (≈ 7.7 µM)	3.1 µg/mL (≈ 7.7 µM)	0.1 µg/mL (≈ 0.248 µM)	0.05 µg/mL (≈ 0.124 µM)	0.78 µg/mL (≈ 1.94 µM)	0.05 µg/mL (≈ 0.124 µM)	0.78 µg/mL (≈ 1.94 µM)	0.78 µg/mL (≈ 1.94 µM)
CN1CCN(c2cc3c(cc2F)c(=O)c(C(=O)O)cn3-c2ccc(Cl)cc2)CC1	1.56 µg/mL (≈ 3.75 µM)	1.56 µg/mL (≈ 3.75 µM)	0.78 µg/mL (≈ 1.88 µM)	12.5 µg/mL (≈ 30.1 µM)	6.2 µg/mL (≈ 14.9 µM)	1.56 µg/mL (≈ 3.75 µM)	1.56 µg/mL (≈ 3.75 µM)	12.5 µg/mL (≈ 30.1 µM)	1.56 µg/mL (≈ 3.75 µM)	100 µg/mL (≈ 240 µM)	1.56 µg/mL (≈ 3.75 µM)
CN1CCN(c2cc3c(cc2F)c(=O)c(C(=O)O)cn3-c2ccc(O)cc2)CC1	0.1 µg/mL (≈ 0.252 µM)	0.2 µg/mL (≈ 0.503 µM)	0.05 µg/mL (≈ 0.126 µM)	0.39 µg/mL (≈ 0.981 µM)	0.39 µg/mL (≈ 0.981 µM)	0.2 µg/mL (≈ 0.503 µM)	0.05 µg/mL (≈ 0.126 µM)	0.2 µg/mL (≈ 0.503 µM)	0.1 µg/mL (≈ 0.252 µM)	0.39 µg/mL (≈ 0.981 µM)	0.39 µg/mL (≈ 0.981 µM)
CC(=O)NC1CCN(c2cc3c(cc2F)c(=O)c(C(=O)O)cn3-c2ccc(F)cc2)C1 (stereo not given)	0.78 µg/mL (≈ 1.82 µM)	1.56 µg/mL (≈ 3.65 µM)	0.78 µg/mL (≈ 1.82 µM)	6.2 µg/mL (≈ 14.5 µM)	6.2 µg/mL (≈ 14.5 µM)	0.39 µg/mL (≈ 0.912 µM)	0.1 µg/mL (≈ 0.234 µM)	0.78 µg/mL (≈ 1.82 µM)	0.39 µg/mL (≈ 0.912 µM)	1.56 µg/mL (≈ 3.65 µM)	3.1 µg/mL (≈ 7.25 µM)
Cc1ccc(-n2cc(C(=O)O)c(=O)c3cc(F)c(N4CCN(C)CC4)cc32)cc1	1.56 µg/mL (≈ 3.95 µM)	3.1 µg/mL (≈ 7.84 µM)	0.78 µg/mL (≈ 1.97 µM)	12.5 µg/mL (≈ 31.6 µM)	12.5 µg/mL (≈ 31.6 µM)	3.1 µg/mL (≈ 7.84 µM)	1.56 µg/mL (≈ 3.95 µM)	12.5 µg/mL (≈ 31.6 µM)	1.56 µg/mL (≈ 3.95 µM)	50 µg/mL (≈ 126 µM)	1.56 µg/mL (≈ 3.95 µM)
CN1CCN(c2cc3c(cc2F)c(=O)c(C(=O)O)cn3-c2ccccc2)CC1	0.78 µg/mL (≈ 2.05 µM)	1.56 µg/mL (≈ 4.09 µM)	0.2 µg/mL (≈ 0.524 µM)	6.2 µg/mL (≈ 16.3 µM)	3.1 µg/mL (≈ 8.13 µM)	0.78 µg/mL (≈ 2.05 µM)	0.78 µg/mL (≈ 2.05 µM)	3.1 µg/mL (≈ 8.13 µM)	0.78 µg/mL (≈ 2.05 µM)	12.5 µg/mL (≈ 32.8 µM)	1.56 µg/mL (≈ 4.09 µM)
O=C(O)c1cn(-c2ccc(F)cc2)c2cc(N3CCCNCC3)c(F)cc2c1=O	0.2 µg/mL (≈ 0.501 µM)	0.39 µg/mL (≈ 0.976 µM)	0.1 µg/mL (≈ 0.25 µM)	1.56 µg/mL (≈ 3.91 µM)	3.1 µg/mL (≈ 7.76 µM)	1.56 µg/mL (≈ 3.91 µM)	0.78 µg/mL (≈ 1.95 µM)	6.2 µg/mL (≈ 15.5 µM)	0.78 µg/mL (≈ 1.95 µM)	12.5 µg/mL (≈ 31.3 µM)	1.56 µg/mL (≈ 3.91 µM)
CN1CCN(c2cc3c(cc2F)c(=O)c(C(=O)O)cn3-c2ccc(F)cc2)CC1=O	0.39 µg/mL (≈ 0.943 µM)	0.39 µg/mL (≈ 0.943 µM)	0.2 µg/mL (≈ 0.484 µM)	1.56 µg/mL (≈ 3.77 µM)	0.78 µg/mL (≈ 1.89 µM)	0.2 µg/mL (≈ 0.484 µM)	0.1 µg/mL (≈ 0.242 µM)	0.39 µg/mL (≈ 0.943 µM)	0.2 µg/mL (≈ 0.484 µM)	0.78 µg/mL (≈ 1.89 µM)	0.39 µg/mL (≈ 0.943 µM)
O=C(O)c1cn(-c2ccc(F)cc2)c2cc(N3CCCCC3)c(F)cc2c1=O	1.56 µg/mL (≈ 4.06 µM)	3.1 µg/mL (≈ 8.06 µM)	1.56 µg/mL (≈ 4.06 µM)	6.2 µg/mL (≈ 16.1 µM)	6.2 µg/mL (≈ 16.1 µM)	0.39 µg/mL (≈ 1.01 µM)	0.2 µg/mL (≈ 0.52 µM)	1.56 µg/mL (≈ 4.06 µM)	0.2 µg/mL (≈ 0.52 µM)	3.1 µg/mL (≈ 8.06 µM)	1.56 µg/mL (≈ 4.06 µM)
CC(C)N(C)c1cc2c(cc1F)c(=O)c(C(=O)O)cn2-c1ccc(F)cc1	6.2 µg/mL (≈ 16.7 µM)	6.2 µg/mL (≈ 16.7 µM)	3.1 µg/mL (≈ 8.33 µM)	100 µg/mL (≈ 269 µM)	50 µg/mL (≈ 134 µM)	1.56 µg/mL (≈ 4.19 µM)	0.78 µg/mL (≈ 2.09 µM)	12.5 µg/mL (≈ 33.6 µM)	0.78 µg/mL (≈ 2.09 µM)	12.5 µg/mL (≈ 33.6 µM)	12.5 µg/mL (≈ 33.6 µM)
O=C(O)c1cn(-c2ccccc2)c2cc(N3CCNCC3)c(F)cc2c1=O	0.2 µg/mL (≈ 0.544 µM)	0.39 µg/mL (≈ 1.06 µM)	–	0.78 µg/mL (≈ 2.12 µM)	1.56 µg/mL (≈ 4.25 µM)	1.56 µg/mL (≈ 4.25 µM)	0.39 µg/mL (≈ 1.06 µM)	1.56 µg/mL (≈ 4.25 µM)	0.39 µg/mL (≈ 1.06 µM)	12.5 µg/mL (≈ 34 µM)	0.78 µg/mL (≈ 2.12 µM)
